{"source": "BindingDB's records for doi:10.1021/jm9802620", "about": "(University of Washington, 1998)", "key": {"[1]": {"target": "Glyceraldehyde-3-phosphate dehydrogenase (GAPDH)", "assay": "Inhibitory activity was measured for Glyceraldehyde-3-phosphate dehydrogenase (GAPDH) in Leishmania. mexicana."}, "[2]": {"target": "Glyceraldehyde-3-phosphate dehydrogenase (GAPDH)", "assay": "Inhibitory activity measured for Glyceraldehyde-3-phosphate dehydrogenase (GAPDH) in Leishmania. mexicana", "how_it_was_run": "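Recombinant glycosomal GAPDH of L. mexicana, T. cruzi or T. brucei; human enzyme from erythrocytes. NADH formation followed at 340 nm, 21 °C, in 0.1 M triethanolamine-HCl pH 7.6 with DTT, NaN3, MgSO4, EDTA, 10 mM K2HPO4, 0.8 mM glyceraldehyde-3-phosphate, 0.19 mM NAD+, 5% DMSO. Reaction started with enzyme. IC50 from 0–1 min initial rates at ≥5 inhibitor levels versus DMSO control.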"}}, "data": [{"smiles": "CC(C)CCNc1ncnc2c1ncn2C1O[C@H](CO)[C@@H](O)[C@H]1O", "note": "(stereo not given in full)", "values": [{"measurement": "IC50", "setting": "[1]", "value": 3.7, "unit": "mM"}]}, {"smiles": "Cc1cccc(CNc2ncnc3c2ncn3C2O[C@H](CO)[C@@H](O)[C@H]2O)c1", "note": "(stereo not given in full)", "values": [{"measurement": "IC50", "setting": "[2]", "value": 0.7, "unit": "mM"}]}, {"smiles": "OC[C@H]1OC(n2cnc3c(N[C@@H]4CCCc5ccccc54)ncnc32)[C@H](O)[C@@H]1O", "note": "(stereo not given in full)", "values": [{"measurement": "IC50", "setting": "[2]", "value": 0.36, "unit": "mM"}]}, {"smiles": "CC(C)=CCNc1ncnc2c1ncn2C1O[C@H](CO)[C@@H](O)[C@H]1O", "note": "(stereo not given in full)", "values": [{"measurement": "IC50", "setting": "[2]", "value": "> 5", "unit": "mM"}]}, {"smiles": "Nc1ccc(CNc2ncnc3c2ncn3C2O[C@H](CO)[C@@H](O)[C@H]2O)cc1", "note": "(stereo not given in full)", "values": [{"measurement": "IC50", "setting": "[2]", "value": 3.1, "unit": "mM"}]}]}
